Assay outcomes as filed in PubChem.
XiGFP reactiv: reactivates the inactive X chromosome in mouse fibroblasts; activation, % at 7.58 µM; AID 743238; hit rate 0.055% among 360,000; XiGFP mouse fibroblasts, % GFP-positive cells imaging, 3 d; cells co-treated with 5-aza-dC sensitizer; scaled so ellipticine positive control = 100%;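 active = mean normalized replicate activation at least 10% and every replicate at or above 10%; inconclusive = only one of the two criteria met; inactive = mean below 10% and not all replicates reach 10%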;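 note: 0% = median of on-plate neutral control wells and 100% = ellipticine 6 µM median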
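Material: SV40-immortalized XiGFP fibroblast cells, line 68-5-11 | Buffer or medium: DMEM containing 5-aza-dC | Dosing: One concentration, pinned | Times: 3 d treatment, 15 min room-temperature fixation | Controls: Ellipticine 6 µM positive control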
FN deposition inh: fibronectin deposition inhibition | AH1F fibroblasts, Alexa488-fibronectin deposition fluorescence, overnight | inhibition, % at 12.6 µM | hit rate 0.086% among 350,000 | AID 743247;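 active = mean inhibition across replicates of 30% or more, regardless of how many single replicates reach that level; inconclusive = mean under 30% yet at least half of replicates reach 30%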;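 note: positive control wells lacked labelled fibronectin entirely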
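Material – AH1F fibroblast monolayer, labelled fibronectin deposition · Reagent – labelled fibronectin 24 nM · Timing – 1 h adhesion, overnight exposure · Measured by – fluorescence at 485 nm excitation, 525 nm emission · Read-out – inhibition of fibronectin deposition signal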
LGR2 antag: Drosophila LGR2 receptor signaling inhibition; inhibition, % at 9.99 µM; hit rate 0.35% among 380,000; HEK293 LGR2, CRE-luciferase, bursicon-stimulated, 4 h;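 active = drop in luminescence signal, shown as inhibition above about 50% in the replicate tests, limit read from the data, passing the limit was not always enough; inconclusive = probably only some replicates passing the limit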;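 note: agonist challenge used bursicon conditioned medium at about half maximal strength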
EWS-Fli inh: EWS/Fli transcriptional activity inhibition | A673 NR0B1-luciferase reporter, viability-normalised | inhibition, % at 12.6 µM | hit rate 0.67% among 350,000 | AID 651661;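 active = mean inhibition of at least 50% after viability correction, with every replicate also passing that limit; inconclusive = mean reaches 50% but only one of two replicates passes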;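 note: firefly luciferase signal divided by Alamar Blue viability fluorescence both relative to DMSO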
TROY NFkB inh: inhibitors of TROY-dependent NF-kB signaling; Q293 LMP1-TROYcd NF-kB luciferase reporter, 4 h; inhibition, % at 10 µM; hit rate 0.98% among 360,000; AID 1347056;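 active = compounds whose plate-normalised and pattern-corrected inhibition of the luciferase reporter signal at the single screening dose is 50% or more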
TWEAK Fn14 block: TWEAK-Fn14 signaling inhibition; AID 1159606; hit rate 2% among 360,000; TWEAK-stimulated Fn14 reporter cells, luciferase luminescence, 8 h; inhibition, % at 10 µM; in the data active = inhibition above about 50%
Numbers without * were called inactive; ? = inconclusive; · = no result shown. In the library only some 2.3% were active in any assay of this set; here they are far more common.

SMILES	XiGFP reactiv	FN deposition inh	LGR2 antag	EWS-Fli inh	TROY NFkB inh	TWEAK Fn14 block
COc1ccc(-c2coc3c(C(=O)Nc4cccnc4)cccc23)c(C)c1	0	5	18	-6	22	66*
CCCCN(CCCC)c1ncnc2nc[nH]c12	0	-2	-12	6	33	59*
C[C@H](CO)N1C[C@H](C)[C@@H](CN(C)S(=O)(=O)c2ccc(F)cc2)Oc2ccc(NC(=O)CCC(F)(F)F)cc2CC1=O	0	·	-9	8	·	·
CCCC(=O)Nc1ccc2c(c1)C(=O)N(C)C[C@@H](OC)[C@H](C)CN(C(C)=O)[C@@H](C)CO2	0	-1	-12	-1	·	·
O=C(OCCN1C(=O)c2cccc3c(N4CCOCC4)ccc(c23)C1=O)c1ccc(Cl)cc1Cl	0	-1	-7	·	49	90*
O=C(Nc1ccc(OC(F)F)cc1)Nc1cccc(C(F)(F)F)c1	·	-4	·	·	46	59*
CC1=CC(=O)C=CC1=Nc1ccc(N(C)C)cc1	0	-6	-13	5	9	67*
CCN1[C@@H]2c3ccc(-c4cccc(F)c4)c(=O)n3C[C@@H]2[C@@H](CO)[C@@H]1C(=O)OC	0	·	0	-8	·	·
COc1ccc2c3c([nH]c2c1)[C@H](CO)N(C(=O)c1cccc(F)c1)CC31CCN(C(=O)CC2CC2)CC1	0	·	30	7	·	·
CC(C)NC(=O)N(C)C[C@H]1OCc2ccccc2-c2ccccc2C(=O)N([C@H](C)CO)C[C@@H]1C	0	5	·	·	·	·
CC(=O)Oc1ccc(C(=O)Nc2ccc3c(c2)OCCO3)cc1	0	-1	28	1	28	32
CC(C)[n+]1ccn(C2=C([O-])c3ccccc3C(=O)/C2=N\S(=O)(=O)c2ccccc2)c1	6	-1	·	19	-4	12
C[C@@H]1CN([C@H](C)CO)C(=O)c2cc(NC(=O)c3ccccc3)ccc2O[C@@H](C)CCCCO[C@H]1CN(C)S(C)(=O)=O	0	·	-18	-5	·	·
COc1ccc(C=CC(=O)c2ccc([N+](=O)[O-])cc2)cc1	0	18	-5	-9	-94	-39
O=C(Cn1[nH]c(=O)c2ccccc2c1=O)Nc1cccc(S(=O)(=O)N2CCCCCC2)c1	0	-1	15	-7	25	51*
COc1ccc(OC)c(C(=O)/C=C/c2ccccc2C(F)(F)F)c1	·	·	·	·	7	59*
CC(=O)OCCN1c2ccccc2Sc2cnccc21	0	15	11	-4	9	39
Cc1ccc(S(=O)(=O)Nc2ccc(NC(=O)Nc3cccc(C(F)(F)F)c3)cc2)cc1	0	3	14	13	41	86*
CCOC(=O)N1CCN(C(=O)c2ccc3c(c2)sc2nc(-c4ccccc4)cn23)CC1	·	·	·	·	59*	29
CCc1nc2ccccc2c(C(=O)OCC(=O)Nc2cccc(S(=O)(=O)NC3=NCCCCC3)c2)c1C	0	2	42	26	60*	80*
CS(=O)(=O)N1[C@H](C(=O)NCCc2ccncc2)[C@@H](CO)[C@@H]2Cn3c(ccc(C4=CCCC4)c3=O)[C@@H]21	1	·	19	-5	·	·
Oc1c(C(Nc2nccs2)c2ccc(C(F)(F)F)cc2)ccc2cccnc12 (stereo unspecified)	0	13	21	?	1	9
O=C(C[C@H]1CC[C@@H](NC(=O)c2ccccc2)[C@H](CO)O1)NCc1ccncn1	0	0	-7	-6	·	·
O=C(Nc1ccc(OCc2ccccc2)cc1)Nc1ccccc1C(=O)NCCCN1CCOCC1	0	-13	-25	-22	-28	89*
O=C1N/C(=C/c2ccc(N3CCOCC3)o2)C(=O)N1c1ccccc1	1	1	-5	·	20	53*
SMILES	XiGFP reactiv	FN deposition inh	LGR2 antag	EWS-Fli inh	TROY NFkB inh	TWEAK Fn14 block
COC1C(C)=C(C)C(=O)N1Cc1ccccc1 (stereo unspecified)	0	1	5	15	4	11
Cc1cccc(C(=O)Nc2cccc(C(=O)N/N=C/c3ccccn3)c2)c1	0	-3	-25	2	-30	-10
Cc1cc(C(C)(C)C)oc1C(=O)NCCCNC(=O)c1oc(C(C)(C)C)cc1C	·	·	·	·	·	74*
CC(=O)Cn1nnc(-c2ccc(C(F)(F)F)cc2)n1	0	-2	-16	-46	-43	-14
C[C@@H]1CN([C@@H](C)CO)C(=O)c2cccc(NC(=O)Nc3ccc(C(F)(F)F)cc3)c2O[C@@H]1CN(C)S(=O)(=O)c1ccccc1	-1	·	3	-20	·	·
Cc1ccc([N+](=O)[O-])cc1Nc1nc(N2CCCC2)nc(N2CCCC2)n1	0	-8	7	9	-6	52*
C=CCn1c2ccccc2c2nnc(SCCCn3c(=O)[nH]c4ccccc43)nc21	·	·	·	·	68*	60*
CCNc1ccccc(C(=O)/C=C/c2ccc3c(c2)OCO3)c1=O	·	·	·	·	6	0
COc1ccc(/C=N/Nc2ccc(C(=O)O)cc2)cc1OC	0	15	-11	-37	-24	44
CCOc1ccc(CCNC(=O)c2ccc(C)c(NC3=NC4CS(=O)(=O)CC4S3)c2)cc1 (stereo unspecified)	0	1	-4	0	2	0
O=C(Nc1cccc(S(=O)(=O)NC2=NCCC2)c1)c1cc(-c2ccco2)nc2ccccc12	0	-3	8	19	13	-6
O=C(/C=C/c1ccncc1)c1ccc2c(c1)OCCO2	0	3	89*	4	29	-5
O=C1C(Cl)=C(Nc2ccccc2)C(=O)c2ccccc21	0	20	-9	·	70*	44
COCC(C)OC(=O)c1c(N)n(CC(C)C)c2nc3ccccc3nc12 (stereo unspecified)	·	-8	·	·	58*	26
CCCCCCc1cc2cc(C(=O)Nc3ccccc3)c(=O)oc2cc1O	·	·	41	·	50*	69*
O=C(N/N=C/c1ccco1)c1cc(-c2cccc(Br)c2)nc2ccccc12	0	19	3	·	48	77*
C[C@@H]1CN([C@H](C)CO)C(=O)c2cccc(NC(=O)c3ccc(-c4nccs4)cc3)c2O[C@H]1CN(C)S(=O)(=O)c1ccc(Cl)cc1	-1	10	-15	-14	·	·
O=C(CSc1nnc(-c2c[nH]c3ccccc23)o1)N(Cc1ccccc1)c1ccc(F)cc1	·	·	·	·	31	64*
C[C@H]1CN([C@@H](C)CO)C(=O)c2ccccc2-c2ccccc2CO[C@@H]1CN(C)C(=O)Nc1cccc(F)c1	1	3	14	-1	·	·
COc1ccc(Nc2nc(N3CCCC3)c3ccccc3n2)cc1	·	·	·	·	46	6
ON=Cc1ccnc2ccccc12	0	7	0	-8	6	20
CCCC(=O)NC(NC(=S)Nc1c(C)n(C)n(-c2ccccc2)c1=O)C(Cl)(Cl)Cl (stereo unspecified)	·	·	·	·	·	82*
